Calls of active or inactive are those of the source. The rule behind the calls is not given here.
Key:
NB-4 [1] = experiment: Induction of cell differentiation in human NB4 cells assessed as induction of induction of cell surface marker CD11b expression at 1 nM after 48 hrs; type: functional, cell-based
Method in brief: (§1)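 NB4 human promyelocytic leukemia cells kept in log-phase suspension in RPMI 1640 with 10% […] iron-supplemented bovine calf serum, 37 °C, 5% CO₂. Exposed to compounds at 1 nM for 48 h; 1 × 10⁶ cells washed twice in PBS, then labelled with MY4-RD1 and Mo1-FITC antibodies to measure surface CD14 and CD11b expression.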

NB-4 [2] = experiment: Induction of cell differentiation in human NB4 cells assessed as induction of induction of cell surface marker CD14 expression at 1 nM after 48 hrs; type: functional, cell-based; method in brief: as §1
[3] = Antiproliferative activity against human MCF10CA1a after 3 days by [3H]thymidine uptake assay; type: functional

Structure (SMILES): CC(C)(O)CCC[C@H](CC#CC(O)(C(F)(F)F)C(F)(F)F)[C@H]1CC[C@H]2/C(=C/C=C3C[C@@H](O)C[C@H](O)C3)CCC[C@]12C
- Activity (NB-4 [1]; tested as the 2H-labelled form): Active
- Activity (NB-4 [2]; tested as the 2H-labelled form): Active

Structure (SMILES): [2H]C([2H])([2H])C(O)(CCC[C@H](CC#CC(O)(C(F)(F)F)C(F)(F)F)[C@H]1CC[C@H]2/C(=C/C=C3/C[C@@H](O)C[C@H](O)C3=C)CCC[C@]12C)C([2H])([2H])[2H]
- IC50 [3]: 0.053 nM

Structure (SMILES): [2H]C([2H])([2H])C(O)(CCC[C@@H](CC#CC(O)(C(F)(F)F)C(F)(F)F)[C@H]1CC[C@H]2/C(=C/C=C3C[C@@H](O)C[C@H](O)C3)CCC[C@]12C)C([2H])([2H])[2H]
- IC50 [3]: 0.12 nM

Structure (SMILES): C=C1/C(=C\C=C2/CCC[C@]3(C)[C@@H]([C@H](CC#CC(O)(C(F)(F)F)C(F)(F)F)CCCC(C)(C)O)CC[C@@H]23)C[C@@H](O)C[C@@H]1F
- Activity (NB-4 [1]; tested as the 2H-labelled form): Active
- Activity (NB-4 [2]; tested as the 2H-labelled form): Active

Structure (SMILES): C=C1/C(=C\C=C2/CCC[C@]3(C)[C@@H]([C@H](C/C=C\C(O)(C(F)(F)F)C(F)(F)F)CCCC(C)(C)O)CC[C@@H]23)C[C@@H](O)C[C@@H]1O
- Activity (NB-4 [1]; tested as the 2H-labelled form): Active
- Activity (NB-4 [2]; tested as the 2H-labelled form): Active

Structure (SMILES): CC(C)(O)CCC[C@H](C/C=C\C(O)(C(F)(F)F)C(F)(F)F)[C@H]1CC[C@H]2/C(=C/C=C3C[C@@H](O)C[C@H](O)C3)CCC[C@]12C
- Activity (NB-4 [1]; tested as the 2H-labelled form): Active
- Activity (NB-4 [2]; tested as the 2H-labelled form): Active

Structure (SMILES): C=C1/C(=C\C=C2/CCC[C@]3(C)[C@@H]([C@H](C)CCCC(C)(C)O)CC[C@@H]23)C[C@@H](O)C[C@@H]1O
- Activity (NB-4 [1]): Active
- Activity (NB-4 [2]): Active

Structure (SMILES): CC(C)(O)CCC[C@@H](C/C=C\C(O)(C(F)(F)F)C(F)(F)F)[C@H]1CC[C@H]2/C(=C/C=C3C[C@@H](O)C[C@H](O)C3)CCC[C@]12C
- Activity (NB-4 [1]; tested as the 2H-labelled form): Active
- Activity (NB-4 [2]; tested as the 2H-labelled form): Active

Structure (SMILES): [2H]C([2H])([2H])C(O)(CCC[C@@H](CC#CC(O)(C(F)(F)F)C(F)(F)F)[C@H]1CC[C@H]2/C(=C/C=C3/C[C@@H](O)C[C@H](F)C3=C)CCC[C@]12C)C([2H])([2H])[2H]
- IC50 [3]: 0.56 nM

Structure (SMILES): [2H]C([2H])([2H])C(O)(CCC[C@H](CC#CC(O)(C(F)(F)F)C(F)(F)F)[C@H]1CC[C@H]2/C(=C/C=C3C[C@@H](O)C[C@H](O)C3)CCC[C@]12C)C([2H])([2H])[2H]
- IC50 [3]: 0.19 nM

Structure (SMILES): C=C1/C(=C\C=C2/CCC[C@]3(C)[C@@H]([C@@H](CC#CC(O)(C(F)(F)F)C(F)(F)F)CCCC(C)(C)O)CC[C@@H]23)C[C@@H](O)C[C@@H]1F
- Activity (NB-4 [1]; tested as the 2H-labelled form): Active
- Activity (NB-4 [2]; tested as the 2H-labelled form): Active

Structure (SMILES): C=C1/C(=C\C=C2/CCC[C@]3(C)[C@@H]([C@@H](CC#CC(O)(C(F)(F)F)C(F)(F)F)CCCC(C)(C)O)CC[C@@H]23)C[C@@H](O)C[C@@H]1O
- Activity (NB-4 [1]; tested as the 2H-labelled form): Active
- Activity (NB-4 [2]; tested as the 2H-labelled form): Active

Structure (SMILES): C=C1/C(=C\C=C2/CCC[C@]3(C)[C@@H]([C@@H](C/C=C\C(O)(C(F)(F)F)C(F)(F)F)CCCC(C)(C)O)CC[C@@H]23)C[C@@H](O)C[C@@H]1O
- Activity (NB-4 [1]; tested as the 2H-labelled form): Active
- Activity (NB-4 [2]; tested as the 2H-labelled form): Active

Structure (SMILES): C=C1/C(=C\C=C2/CCC[C@]3(C)[C@@H]([C@H](C/C=C\C(O)(C(F)(F)F)C(F)(F)F)CCCC(C)(C)O)CC[C@@H]23)C[C@@H](O)C[C@@H]1F
- Activity (NB-4 [1]; tested as the 2H-labelled form): Active
- Activity (NB-4 [2]; tested as the 2H-labelled form): Active

Structure (SMILES): [2H]C([2H])([2H])C(O)(CCC[C@H](C/C=C\C(O)(C(F)(F)F)C(F)(F)F)[C@H]1CC[C@H]2/C(=C/C=C3/C[C@@H](O)C[C@H](O)C3=C)CCC[C@]12C)C([2H])([2H])[2H]
- IC50 [3]: 0.56 nM

Structure (SMILES): C=C1/C(=C\C=C2/CCC[C@]3(C)[C@@H]([C@@H](C/C=C\C(O)(C(F)(F)F)C(F)(F)F)CCCC(C)(C)O)CC[C@@H]23)C[C@@H](O)C[C@@H]1F
- Activity (NB-4 [1]; tested as the 2H-labelled form): Active
- Activity (NB-4 [2]; tested as the 2H-labelled form): Active

Structure (SMILES): [2H]C([2H])([2H])C(O)(CCC[C@@H](C/C=C\C(O)(C(F)(F)F)C(F)(F)F)[C@H]1CC[C@H]2/C(=C/C=C3C[C@@H](O)C[C@H](O)C3)CCC[C@]12C)C([2H])([2H])[2H]
- IC50 [3]: 3.2 nM

Structure (SMILES): [2H]C([2H])([2H])C(O)(CCC[C@@H](CC#CC(O)(C(F)(F)F)C(F)(F)F)[C@H]1CC[C@H]2/C(=C/C=C3/C[C@@H](O)C[C@H](O)C3=C)CCC[C@]12C)C([2H])([2H])[2H]
- IC50 [3]: 0.062 nM

Structure (SMILES): C=C1/C(=C\C=C2/CCC[C@]3(C)[C@@H]([C@H](CC#CC(O)(C(F)(F)F)C(F)(F)F)CCCC(C)(C)O)CC[C@@H]23)C[C@@H](O)C[C@@H]1O
- Activity (NB-4 [1]; tested as the 2H-labelled form): Active
- Activity (NB-4 [2]; tested as the 2H-labelled form): Active

Structure (SMILES): CC(C)(O)CCC[C@@H](CC#CC(O)(C(F)(F)F)C(F)(F)F)[C@H]1CC[C@H]2/C(=C/C=C3C[C@@H](O)C[C@H](O)C3)CCC[C@]12C
- Activity (NB-4 [1]; tested as the 2H-labelled form): Active
- Activity (NB-4 [2]; tested as the 2H-labelled form): Active

Structure (SMILES): [2H]C([2H])([2H])C(O)(CCC[C@H](C/C=C\C(O)(C(F)(F)F)C(F)(F)F)[C@H]1CC[C@H]2/C(=C/C=C3C[C@@H](O)C[C@H](O)C3)CCC[C@]12C)C([2H])([2H])[2H]
- IC50 [3]: 0.43 nM

Structure (SMILES): [2H]C([2H])([2H])C(O)(CCC[C@H](C/C=C\C(O)(C(F)(F)F)C(F)(F)F)[C@H]1CC[C@H]2/C(=C/C=C3/C[C@@H](O)C[C@H](F)C3=C)CCC[C@]12C)C([2H])([2H])[2H]
- IC50 [3]: 6.9 nM

Structure (SMILES): [2H]C([2H])([2H])C(O)(CCC[C@H](CC#CC(O)(C(F)(F)F)C(F)(F)F)[C@H]1CC[C@H]2/C(=C/C=C3/C[C@@H](O)C[C@H](F)C3=C)CCC[C@]12C)C([2H])([2H])[2H]
- IC50 [3]: 1.6 nM

Structure (SMILES): [2H]C([2H])([2H])C(O)(CCC[C@@H](C/C=C\C(O)(C(F)(F)F)C(F)(F)F)[C@H]1CC[C@H]2/C(=C/C=C3/C[C@@H](O)C[C@H](F)C3=C)CCC[C@]12C)C([2H])([2H])[2H]
- IC50 [3]: > 10 nM

Structure (SMILES): [2H]C([2H])([2H])C(O)(CCC[C@@H](C/C=C\C(O)(C(F)(F)F)C(F)(F)F)[C@H]1CC[C@H]2/C(=C/C=C3/C[C@@H](O)C[C@H](O)C3=C)CCC[C@]12C)C([2H])([2H])[2H]
- IC50 [3]: 1.6 nM
